PREPL inhibitor = PREPL enzyme inhibitors, primary screen, biochemical, fluorescence polarization; recombinant PREPL, fluorescence polarization activity-based probe; inhibition, % at 5.96 µM; Prolyl endopeptidase-like (Homo sapiens), Q4J6C6; AID 2751, 2010; 320,000 tested, 0.68% active
Hep lipid drop = inhibitors of hepatocyte lipid droplet formation, primary screen, imaging, high-throughput imaging, BODIPY stain; AML12 mouse hepatocytes, oleate lipid droplets; inhibition, % at 6.5 µM; 240,000 tested, 0.4% active; AID 1656, 2009;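 active = lipid droplet intensity inhibited by at least 50%, with more than 500 cells counted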
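Assay system: AML12 hepatocytes (mouse) / Also added: 100 µM oleic acid challenge / Times: overnight treatment with compound plus oleate / Detection: high-content imaging of BODIPY-stained droplets and DAPI nuclei / Evaluation: % inhibition of lipid droplet signal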
MC4R ag barr = MC4R agonists recruiting beta-arrestin, primary screen, cell-based, luminescence, agonist arm of biased-ligand search; U2OS MC4R beta-arrestin complementation; percent of melanotan II response, DMSO zero; activation, % at 8.9 µM; 360,000 tested, 0.98% active; AID 540308, 2011;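 active = activation above a per-plate cutoff, the mean activation of sample wells on that plate plus 3 SD, cut at about 8% in these data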
MC4R antagonist = MC4R antagonists of cAMP signaling, primary screen, cell-based, TR-FRET, antagonist arm of biased-ligand search. Melanocortin receptor 4 (Homo sapiens), P32245. MC4R-expressing cells, MTII-stimulated cAMP, LANCE TR-FRET. inhibition, % at 6.5 µM. 360,000 tested, 0.48% active. AID 540295, 2011;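 active = inhibition above its plate's cutoff, the mean of tested wells on that plate plus 3 SD, cut at about 29% in these data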
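System: U2OS-MC4R stable cell line; Technique: Eu-cAMP/anti-cAMP TR-FRET, emission 671 nm; Repeats: single well per compound; Also added: Melanotan II; Dosing: one concentration, 6.5 µM nominal; Schedule: 30-min compound, 1-h challenge, 1-h detection, room temperature.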
m5-HT2A agonist = mouse Htr2a agonists via beta-arrestin recruitment, primary screen, cell-based, luminescence; 360,000 tested, 0.66% active; AID 624169, 2012; activation, % at 7.6 µM; 5-hydroxytryptamine receptor 2A (Mus musculus), P35363; CHO-K1 mHTR2A beta-arrestin complementation; percent of 30 µM serotonin response;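 active = activation above a run cutoff, the mean activation of all tested compounds plus 3 SD, cut at about 14% in these data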
Target sequence (P35363 whole entry, looked up): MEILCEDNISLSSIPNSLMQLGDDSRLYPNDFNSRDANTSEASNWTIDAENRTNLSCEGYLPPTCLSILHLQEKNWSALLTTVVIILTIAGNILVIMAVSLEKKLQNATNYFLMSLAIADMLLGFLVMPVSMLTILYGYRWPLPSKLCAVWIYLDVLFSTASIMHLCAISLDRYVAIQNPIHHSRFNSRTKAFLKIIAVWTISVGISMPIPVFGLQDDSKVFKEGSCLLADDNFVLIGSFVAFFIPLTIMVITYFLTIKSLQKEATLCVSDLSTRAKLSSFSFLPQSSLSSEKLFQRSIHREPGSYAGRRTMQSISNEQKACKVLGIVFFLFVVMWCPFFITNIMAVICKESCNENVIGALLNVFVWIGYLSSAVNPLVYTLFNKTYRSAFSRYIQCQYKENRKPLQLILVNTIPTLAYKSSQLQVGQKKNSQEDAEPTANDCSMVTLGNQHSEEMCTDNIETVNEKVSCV
NTR1 agonist = agonists of human NTR1, primary screen, imaging, U2OS cells, beta-arrestin-GFP, high content. NTR1-U2OS beta-arrestin-GFP spot imaging, agonist mode. activation, % at 20 µM. 330,000 tested, 0.17% active. AID 493036, 2011;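 active = activation at or above 40% of the spot to cytoplasm intensity ratio, with at least 20 cells analyzed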
PREPL confirm = human PREPL enzyme inhibitors, confirmation, biochemical, fluorescence polarization; 2,000 tested, 67% active; AID 2803, 2010; recombinant PREPL, fluorescence polarization activity probe; inhibition, % at 5.96 µM; shares compounds with PREPL inhibitor
A number is an active result; . = inactive; / = no result given. A selection: hits, their analogues and other compounds. The true share with any hit is near 2.7%. Cut-off read from the data, not from the text of the source, unless noted: active = inhibition above about 43%; inactive = the rest.

SMILES	PREPL inhibitor	Hep lipid drop	MC4R ag barr	MC4R antagonist	m5-HT2A agonist	NTR1 agonist	PREPL confirm
CCCCCC(=O)Nc1cccc(C2=NOC3(C2)C[C@@H](C(N)=O)N(C(=O)Cc2ccc([N+](=O)[O-])cc2)C3)c1 (some centres not stated)	.	.	.	.	.	.	/
CC1CCCC(C)N1C(=O)CNCc1ccc2c(c1)OCO2 (configuration not stated)	.	.	.	.	.	.	/
O=C(C1=C[C@@H](c2ccc(C(F)(F)F)cc2)C[C@@H](OCCCCO)O1)N1CCN(Cc2ccc3c(c2)OCO3)CC1	70	.	.	.	.	.	60
C#CCn1cc(/C=N/Nc2nc3ccccc3[nH]2)c2ccccc21	54.8	.	.	.	.	.	63.4
O=C(COC(=O)c1ccc(C(F)(F)F)cc1)Nc1cccc(S(=O)(=O)NC2=NCCCCC2)c1	46.0	/	.	.	.	.	.
COc1cc(-c2nc3c[n+](CC(=O)c4ccccc4)ccc3n2C)cc(OC)c1OC	53	.	.	.	.	.	.
Cc1cccc(OCC(=O)Nc2ccc(N3CCN(C(=O)c4ccco4)CC3)cc2)c1	54.6	/	.	.	.	.	50.5
S=C(c1ccccc1)N1CCN(c2ccccc2)CC1	/	/	.	.	.	/	/
CN(C)c1ccc(NC(=O)c2cc3c(=O)n4ccccc4nc3n2C)cc1	43	/	.	.	.	.	.
O=C1C=CC(c2ccccc2)(c2ccccc2)CC1	/	/	.	.	.	/	/
O=C(C1=C[C@H](c2ccc3c(c2)OCO3)C[C@H](OCc2ccc(CO)cc2)O1)N1CCCCCCC1	.	.	.	.	.	.	/
CCc1cc(=O)oc2c(C)c(OC(C)C(=O)NC3CC(C)(C)NC(C)(C)C3)ccc12 (configuration not stated)	48.9	.	.	.	.	.	.
CN(Cc1ccco1)c1ncnc2ccc(-c3ccccc3Cl)cc12	45	/	.	.	.	.	.
CC(Oc1cccc2ccccc12)C(=O)N/N=C/c1cccnc1 (configuration not stated)	.	.	.	.	.	.	/
CC1(C)C(=O)Nc2ccccc2N1C(=O)COC(=O)Cc1ccc(Cl)c(Cl)c1	47	/	.	.	.	.	.
Cc1ccc(Cl)cc1NC(=O)N(C)CCO	.	.	.	.	.	.	/
CCCCCCCCCCCCCCCC[N+](C)(C)CCN(Cc1ccc(OC)cc1)c1ncccn1	60.1	/	11.8	42.9	.	.	63.3
Cc1cc(C)n(C(=O)CCCn2nc(C)c([N+](=O)[O-])c2C)n1	.	.	.	.	.	.	/
O=C(OCC(=O)N1CCN(c2ccc(F)cc2)CC1)c1cnc2ccccc2n1	49	/	.	.	.	.	.
O=C(C1=C[C@H](c2ccc(C(F)(F)F)cc2)C[C@H](OCc2ccc(CO)cc2)O1)N1CCN(Cc2ccc3c(c2)OCO3)CC1	46	.	.	.	.	.	44
C=C(C)c1cccc(C(C)(C)NC(=O)Nc2nncs2)c1	.	.	.	.	.	.	/
COc1ccc(/C=N\NC(=O)c2cc(O)c(O)c(O)c2)cc1CN1CCN(c2ccc(F)cc2)CC1	54.4	.	.	.	.	/	.
Cc1ccc(C2CC(c3ccccc3C)n3nc(N)nc3N2)cc1 (configuration not stated)	46.7	.	.	.	.	.	48.3
COc1cc(/C=N\Nc2nc3ccccc3[nH]2)cc(OC)c1OC	43.2	/	.	.	.	.	.
COC(=O)CCC(=O)OC1(C)C(=O)C2=CN(C(CO)CO)C(c3ccc(OC)cc3)=CC2=C(Br)C1=O (configuration not stated)	58.4	/	/	/	/	.	.
SMILES	PREPL inhibitor	Hep lipid drop	MC4R ag barr	MC4R antagonist	m5-HT2A agonist	NTR1 agonist	PREPL confirm
Cc1ccc(CSc2ccc3nnc(-c4ccccn4)n3n2)cc1	50	.	.	.	.	.	.
CCC(=O)Nc1ccc(C(=O)NCc2ccccn2)cc1	.	.	.	.	.	.	/
Brc1ccc(C=Nc2ccc(Nc3ccccc3)cc2)s1	99	.	.	.	.	/	.
COc1ccc(C(=O)C[n+]2ccc3c(c2)nc(-c2ccccc2)n3C)cc1	.	.	.	.	.	.	/
C[C@H](CO)N1C[C@H](C)[C@@H](CN(C)CC2CCOCC2)Oc2cc(C#Cc3ccccc3F)ccc2S1(=O)=O	/	/	.	.	.	/	/
CNC(=S)N1N=C(c2ccc(OC)cc2)CC1c1ccc(N(C)C)cc1 (configuration not stated)	56	/	.	.	.	.	60
O=C(C1=C[C@@H](c2ccc(C(F)(F)F)cc2)C[C@@H](OCc2ccc(CO)cc2)O1)N1CCN(Cc2ccc3c(c2)OCO3)CC1	64	.	.	.	.	.	58
COc1ccc(NC(=O)[C@H](C)NC(=O)C2CCN(S(=O)(=O)c3ccc(C)cc3)CC2)cc1OC	.	.	.	.	.	.	/
O=C1NC(=S)S/C1=C/c1ccc(OC(=O)c2ccco2)cc1	64.9	.	.	.	.	.	69.1
CCOc1ncccc1C(=O)OCC(=O)N(CC(C)C)c1c(N)n(Cc2ccccc2)c(=O)[nH]c1=O	.	/	.	.	.	.	/
CC(C)C[C@@H](CN1CCC[C@H]1CN1C(=O)C(=O)NC[C@@H]1Cc1ccccc1)N1C[C@H](Cc2ccccc2)N(CCc2ccccc2)C(=O)C1=O	/	/	/	/	.	/	/
COc1cc(/C=N/Nc2nc(Nc3ccccc3)nc(-n3nc(C)cc3C)n2)cc(OC)c1OC	.	.	.	.	.	.	/
Cc1cc2cc(C)c(NCCNC(=O)c3ccccc3)nc2cc1C	.	.	.	.	.	.	/
CCn1c(C)nc2cc(C(=O)N/N=C/c3cccc(O)c3O)ccc21	45	.	.	.	.	.	.
Cn1c(=O)c(NCCc2ccccc2)c2c3c(cccc31)C(=O)c1ccccc1-2	163	.	.	.	.	.	166

High-throughput results from PubChem BioAssay.
